# Assay results published in PubChem BioAssay AID695 (The Scripps Research Institute Molecular Screening Center, 2007).
# Target: Steroidogenic factor 1 (Homo sapiens) (UniProt Q13285)
# Assay: SF-1 driven luciferase reporter response, dose response, counter-screen for RORA activator project, CHO-K1 cells (AID 695)
# Conditions: CHO-K1 SF1 luciferase transactivation, luminescence
# In short: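 Material – transiently transfected CHO-K1, Gal4-DBD/human SF-1 LBD fusion, 5xGal4-luciferase reporter · Signal – luciferase luminescence with SteadyLite reagent · Replication – triplicate wells per concentration · Times – 20 h compound treatment, 37 °C · Measure – EC50 by four-parameter fit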
row,Structure (SMILES),EC50
1,C=CCOc1ccc(/C=C/C(C)=N\O)cc1,1.02 µM
2,O=C1COc2ccc(OCc3ccc(F)cc3)cc21,1.71 µM
